# The list is not random: actives were taken first. Their share in the collection is about 1.6%.
# Tn7 DDE FP: DD(E)-Tn7 binding inhibition, primary FP screen; FP displacement of FITC-Tn7 peptide from fibrin DD(E); 0% = median of compound wells per plate; inhibition, % at 8.3 µM; hit rate 0.13% among 370,000; AID 720508;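 active = inhibition above the mean of compounds falling within the control limits plus 3 SD of them, cut at about 14% in these data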;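 also: 0% = plate median of compound wells and 100% = 10 µM Aha-Tn7 peptide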
# Target sequence (P02675 whole entry, looked up): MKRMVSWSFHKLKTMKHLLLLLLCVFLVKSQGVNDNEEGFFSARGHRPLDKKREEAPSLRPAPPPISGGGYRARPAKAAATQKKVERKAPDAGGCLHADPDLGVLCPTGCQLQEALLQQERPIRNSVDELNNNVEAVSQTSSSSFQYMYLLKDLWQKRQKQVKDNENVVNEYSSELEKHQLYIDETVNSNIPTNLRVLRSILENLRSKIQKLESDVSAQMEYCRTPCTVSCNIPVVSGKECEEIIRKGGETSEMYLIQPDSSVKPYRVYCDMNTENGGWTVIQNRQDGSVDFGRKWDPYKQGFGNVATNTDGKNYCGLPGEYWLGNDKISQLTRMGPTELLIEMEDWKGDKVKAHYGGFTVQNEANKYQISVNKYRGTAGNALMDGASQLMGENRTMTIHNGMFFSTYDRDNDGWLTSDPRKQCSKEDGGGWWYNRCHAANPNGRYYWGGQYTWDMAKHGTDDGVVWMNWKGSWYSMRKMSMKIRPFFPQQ
#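 Assay system: Human fibrin DD(E) protein | Medium: Tris buffer with calcium and detergent, pH 7.8 | Reagent: 0.1 µM fluorescent Tn7 | Compound dosing: Single point at 8.3 µM | Times: 10 min preincubation, 3 h with tracer, room temperature | Detection: Fluorescence polarization of the labelled Tn7 tracer | Controls: Aha-Tn7 high control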
# ADAM17 inh: inhibitors of human ADAM17; P78536; recombinant ADAM17, EDANS/DABCYL FRET peptide cleavage; inhibition, % at 6.95 µM; hit rate 0.83% among 370,000; AID 720648;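 active = inhibition above the mean of compounds lying between control limits plus 3 SD, set per campaign, cut at about 8.5% in these data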;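 also: 0% = DMSO-only wells as the low control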
# ADAM10 inh: inhibits human ADAM10; recombinant ADAM10, EDANS/DABCYL FRET peptide cleavage, 3 h; hit rate 0.62% among 370,000; O14672; inhibition, % at 7 µM;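 active = inhibition above a per-campaign cutoff equal to the mean of compounds falling between control-based bounds plus 3 SD, cut at about 20% in these data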;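 also: 0% = DMSO wells while the 100% control is not disclosed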
# MT1-MMP act inh: blocks activation of human MT1-MMP; HT1080 RFP-PRO-GFP cells, GFP/RFP ratio fluorescence, overnight; percent of plate control window, DMSO zero; GFP/RFP ratio change, % at 20 µM; hit rate 0.061% among 360,000;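 active = GFP/RFP ratio change of at least 30% with cell ATP level not reduced by more than half and red fluorescence within 50% of control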
#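 Assay system: HT1080 cells carrying an RFP-PRO-GFP reporter | Dosing: Single dose of 20 µM compound, 1% DMSO final | Incubation: Cells overnight before dosing, compound overnight, 37 °C, 5% CO2 | Evaluation: GFP/RFP fluorescence ratio | Control set: DMSO and RFP-L50D-GFP cell wells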
# Tn6 DDE FP: inhibitors of Tn6 peptide binding to human fibrin DD(E) | P02675 | Fibrin DD(E) TRITC-Tn6 fluorescence polarization displacement | AID 720509 | hit rate 0.21% among 370,000 | inhibition, % at 8.3 µM;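 active = inhibition above a per-campaign cutoff: mean of compounds within control limits plus 3 SD, cut at about 15% in these data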;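 also: 0% = median of all compound wells on the plate and 100% = blocking peptide control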
# ADAM10 confirm: confirmation of inhibitors of human ADAM10; AID 743208; hit rate 1% among 2,100; shares compounds with ADAM10 inh; inhibition, % at 6.95 µM; ADAM10 QFRET peptide cleavage, EDANS fluorescence;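 active = inhibition above about 20% chosen separately for each screening run, limit read from the data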;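 also: 0% = DMSO wells and 100% = marimastat wells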
# ADAM17 counter: inhibits human ADAM17 in ADAM10 exosite counter-screen; shares compounds with ADAM10 inh; ADAM17 QFRET peptide cleavage, EDANS fluorescence; inhibition, % at 6.95 µM; hit rate 0.5% among 2,100; AID 743214;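 active = mean triplicate inhibition above the solvent-only control wells' mean plus 3 SD, cut at about 12% in these data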;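 also: 0% = DMSO wells and 100% = marimastat wells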
# ADAM10 ctr: inhibits human ADAM10 in ADAM17 exosite counter-screen; shares compounds with ADAM17 inh; recombinant ADAM10, EDANS/DABCYL FRET peptide cleavage, 3 h; inhibition, % at 6.95 µM; hit rate 47% among 2,900; AID 743256;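 active = mean inhibition over the triplicate runs exceeds the activity threshold set in the earlier primary screen, cut at about 20% in these data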;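 also: 0% = DMSO wells and 100% = marimastat wells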
# ADAM17 confirm: human ADAM17 inhibition, confirmation | shares compounds with ADAM17 inh | recombinant ADAM17, EDANS/DABCYL QFRET peptide cleavage | inhibition, % at 6.95 µM | hit rate 65% among 2,900;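 active = mean inhibition across replicates above the hit cutoff set in the primary screen, cut at about 8.5% in these data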;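 also: 0% = DMSO wells and 100% = marimastat wells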
# Active calls of the source: *; x = no result shown; ! = not active in a repeat.
SMILES,Tn7 DDE FP,ADAM17 inh,ADAM10 inh,MT1-MMP act inh,Tn6 DDE FP,ADAM10 confirm,ADAM17 counter,ADAM10 ctr,ADAM17 confirm
O=C(Nc1ccccc1)C1CC(=O)N(Cc2ccccc2)C1 (configuration not stated),0.7,-2.6,3.0,0.1,0.2,x,x,x,x
CC(C)C[C@H](NC(=O)c1nc[nH]c1C(=O)NCc1ccc(CNC(=O)OC(C)(C)C)cc1)C(=O)OC(C)(C)C,-8.0,16.3*,24.4*,-2.0,0.8,8.3,1.9,52.5*,24.7*
COC(=O)C(Nc1ccccc1Cl)(c1cc(C)c(O)c(C)c1)C(F)(F)F (configuration not stated),-3.3,12.6*,29.8*,-9.2,-6.9,8.8,3.6,41.2*,20.2*
NC(=O)CC(NC(=O)c1ccc(Br)cc1)c1ccc(N2CCCCCCC2)c([N+](=O)[O-])c1 (configuration not stated),-4.7,10.5*,22.6*,16.0,-3.5,5.4,1.3,22.0*,12.2*
COc1ccc(Nc2nnc(SC(C(=O)Nc3cc(C)ccc3C)c3ccccc3)s2)cc1 (configuration not stated),0.2,1.0,8.4,-5.9,-2.9,x,x,x,x
CCOC(=O)C1(Cc2ccccc2)CCN(Cc2ccccc2[N+](=O)[O-])CC1,-7.8,1.7,5.3,x,0.0,x,x,x,x
COc1ccccc1Cc1c(C2CCCCC2)nc2c(C)cc(Br)cn12,6.0,-6.2,-15.5,x,0.8,x,x,x,x
COc1ccc(S(=O)(=O)Nc2cc3c4c(oc3c3ccccc23)CC(C)(C)CC4=O)cc1,-3.0,9.1*,26.3*,-26.0,-9.4,11.1,2.4,21.1*,11.5*
Cc1noc(C)c1COc1ccccc1C(=O)N(C)CC(=O)Nc1ccc(Cl)c(Cl)c1,3.0,9.9*,22.6*,4.3,-4.6,3.1,0.1,31.6*,12.6*
COc1ccc(NC(=O)N(C)C[C@H]2OCCCC[C@H](C)Oc3ccc(NC(=O)Nc4cccc5ccccc45)cc3C(=O)N([C@@H](C)CO)C[C@H]2C)cc1,6.3,-27.2,-104.1,x,0.2,x,x,x,x
COc1ccc(OC)c(-c2csc(NC(=O)CSc3ccc([N+](=O)[O-])cc3)n2)c1,9.0,11.4*,22.7*,-1.1,-9.1,5.8,2.5,29.0*,12.6*
O=S1(=O)CCOCC(CO)N1Cc1cccc(Br)c1 (configuration not stated),3.7,-2.6,-2.2,x,-5.4,x,x,x,x
CC1(C)CC(CCN(Cc2ccccc2)C(=O)c2ccco2)(c2ccccc2)CCO1 (configuration not stated),5.3,0.4,4.9,-9.5,-3.1,x,x,x,x
Cc1ccc(NC(=O)COC(=O)C2(c3ccc(Cl)cc3)CCCC2)cc1,-3.0,10.6*,31.6*,-9.4,-5.1,8.8,4.1,31.1*,14.4*
Cc1ccc(CNC(=O)O[C@H]2CC[C@@]34CCCN3C(=O)CCC[C@H]4C2)o1,-4.6,-4.7,-3.3,x,-0.1,x,x,x,x
CCc1ccc([C@H]2[C@@H]3C(=O)C[C@@H]4C(=O)N(C)C(=O)[C@@H]4[C@@H]3CN2S(=O)(=O)c2ccc(C)cc2)cc1,-4.6,2.8,11.7,1.8,-4.1,x,x,x,x
COc1ccc(NS(=O)(=O)c2ccc(NC(=S)NC(=O)C(C)C)cc2)cc1,-5.3,12.0*,30.2*,-2.0,1.8,1.2,0.8,10.7,9.1*
C#CCOCCOCCOCCNc1nc(N2CCOCC2)nc(N2CCN(C(=O)[C@H](CCC(=O)O)n3cc(C(N)CO)nn3)CC2)n1 (some centres not stated),6.2,-8.1,-20.5,x,-2.0,x,x,x,x
CCO[C@@H]1OC(C(=O)N2CCN(Cc3ccccc3)CC2)=C[C@H](c2ccc(C(F)(F)F)cc2)[C@H]1CCCO,3.0,-0.4,5.0,1.1,4.3,x,x,x,x
O=[N+]([O-])c1cnc2ccccc2c1Sc1ccccc1,8.6,-2.1,-5.9,x,0.6,x,x,x,x
O=C(CSc1nnc(COc2ccc(Cl)cc2)n1Cc1ccco1)Nc1cccc2ccccc12,4.6,9.3*,16.1,x,10.8,x,x,36.2*,18.2*
O=C(Nc1ccc(Br)c(C(F)(F)F)c1)c1ccccc1,8.7,13.0*,34.7*,-13.8,-4.0,1.8,0.9,25.2*,14.8*
CC1=C(C(=O)Nc2ccc([N+](=O)[O-])cc2)C(c2cccc(C(F)(F)F)c2)NC(=S)N1c1ccccc1 (configuration not stated),-3.4,17.7*,34.5*,-2.3,0.3,6.3,2.2,59.2*,31.7*
Cc1c(C(=O)NCCC2=CCCCC2)oc2ccc(S(=O)(=O)N3CCC4(CC3)OCCO4)cc12,1.7,8.9*,21.6*,3.3,6.4,5.8,1.7,15.7,10.3*
COc1ccc(CN2C(=O)N3Cc4ccc(C)cc4C3CS2(=O)=O)cc1 (configuration not stated),-12.3,1.6,3.0,x,-1.1,x,x,x,x
SMILES,Tn7 DDE FP,ADAM17 inh,ADAM10 inh,MT1-MMP act inh,Tn6 DDE FP,ADAM10 confirm,ADAM17 counter,ADAM10 ctr,ADAM17 confirm
CCOC(=O)c1ccc(NC(=O)C2CCCN(S(=O)(=O)c3ccc(F)cc3)C2)cc1 (configuration not stated),-0.5,8.8*,25.2*,-3.1,4.5,0.5,0.7,16.9,12.8*
O=S(=O)(/N=C(/Nc1ccc(Cl)c(S(=O)(=O)Nc2ccccc2Cl)c1)c1ccc(F)cc1)c1ccccc1,7.9,12.4*!,22.4*!,7.7,-2.5,6.8,1.7,36.4*,18.4*
O=S(=O)(c1ccccc1)N(CC(F)(F)F)c1ccc(C(O)(C(F)(F)F)C(F)(F)F)cc1,-10.5,21.6*,49.1*,-3.0,-6.8,0.5,1.0,36.8*,21.8*
O=S(=O)(NC1c2cccc3cccc(c23)C1Sc1ncccn1)c1ccc(Cl)cc1 (configuration not stated),-6.8,9.7*,24.6*,-6.4,-14.1,7.3,3.6,27.5*,13.8*
COC(=O)[C@H](CC(C)C)N(CCCc1cn(Cc2ccc(C)cc2)nn1)S(=O)(=O)c1ccccc1Br,-4.5,12.6*,22.7*,x,0.0,5.4,1.9,23.7*,15.7*
COc1cccc(CNS(=O)(=O)c2cc(Br)ccc2Br)c1OC,5.1,2.2,-9.0,x,-3.5,x,x,x,x
